The values that follow come from ChEMBL document CHEMBL1121744, “Synthesis and antihypertensive activity of a series of 8-substituted 1-oxa-3,8-diazaspiro[4.5]decan-2-ones” (J Med Chem, 1981).

Structures are written as SMILES.

Data set [1] deals with T1, Adrenergic receptor alpha-1 (Rattus norvegicus, UniProt P15823+P23944+P43140).
T1 sequence (P15823 whole entry): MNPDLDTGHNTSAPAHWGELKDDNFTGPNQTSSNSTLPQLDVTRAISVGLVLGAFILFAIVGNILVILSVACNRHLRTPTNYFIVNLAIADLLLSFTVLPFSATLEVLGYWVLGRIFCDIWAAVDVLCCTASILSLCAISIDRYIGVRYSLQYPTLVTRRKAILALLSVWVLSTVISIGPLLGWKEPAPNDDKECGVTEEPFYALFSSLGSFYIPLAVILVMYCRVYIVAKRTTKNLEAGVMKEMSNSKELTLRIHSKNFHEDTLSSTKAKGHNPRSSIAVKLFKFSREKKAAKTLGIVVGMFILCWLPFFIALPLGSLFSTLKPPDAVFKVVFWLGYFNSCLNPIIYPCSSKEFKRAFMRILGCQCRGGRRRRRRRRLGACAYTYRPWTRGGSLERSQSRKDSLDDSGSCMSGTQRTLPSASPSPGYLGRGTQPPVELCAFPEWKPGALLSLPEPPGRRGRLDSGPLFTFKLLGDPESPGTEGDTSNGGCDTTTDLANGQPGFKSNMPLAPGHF
T1 sequence (P23944 whole entry): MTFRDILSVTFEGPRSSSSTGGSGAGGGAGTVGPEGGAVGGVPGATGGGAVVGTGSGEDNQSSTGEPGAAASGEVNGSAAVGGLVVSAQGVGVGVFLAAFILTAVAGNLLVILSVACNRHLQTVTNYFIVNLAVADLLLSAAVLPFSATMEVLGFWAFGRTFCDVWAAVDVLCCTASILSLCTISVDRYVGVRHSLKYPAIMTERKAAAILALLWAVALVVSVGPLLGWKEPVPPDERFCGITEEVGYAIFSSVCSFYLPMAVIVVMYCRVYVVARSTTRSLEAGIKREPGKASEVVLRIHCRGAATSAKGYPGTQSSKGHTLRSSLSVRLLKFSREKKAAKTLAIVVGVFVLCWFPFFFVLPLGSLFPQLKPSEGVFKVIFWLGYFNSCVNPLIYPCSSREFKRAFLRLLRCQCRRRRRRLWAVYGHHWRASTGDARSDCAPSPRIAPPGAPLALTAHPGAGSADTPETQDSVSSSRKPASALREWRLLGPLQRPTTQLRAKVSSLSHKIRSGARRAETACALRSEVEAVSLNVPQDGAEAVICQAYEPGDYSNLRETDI
T1 sequence (P43140 whole entry): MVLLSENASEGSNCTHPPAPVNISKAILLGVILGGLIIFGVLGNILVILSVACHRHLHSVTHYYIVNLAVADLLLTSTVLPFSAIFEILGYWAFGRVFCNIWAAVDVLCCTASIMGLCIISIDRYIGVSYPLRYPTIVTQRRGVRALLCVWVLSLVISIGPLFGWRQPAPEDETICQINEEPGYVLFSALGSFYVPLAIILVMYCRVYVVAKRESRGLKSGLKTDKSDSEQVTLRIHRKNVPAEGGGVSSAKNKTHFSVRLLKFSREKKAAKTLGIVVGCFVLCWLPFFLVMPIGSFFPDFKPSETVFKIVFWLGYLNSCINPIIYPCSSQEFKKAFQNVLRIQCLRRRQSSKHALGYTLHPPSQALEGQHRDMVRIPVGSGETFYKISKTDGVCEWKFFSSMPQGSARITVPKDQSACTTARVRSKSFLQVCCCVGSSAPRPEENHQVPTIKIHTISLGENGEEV
Briefly: Antagonistic potency of compound for Alpha-1 adrenergic receptor. In kind it is functional.

Data set [2] relates to Rattus norvegicus. Briefly: Antihypertensive activity as percentage fall in systolic blood pressure in spontaneously hypertensive rats after a period of 1 hr for a dose of 50 mg/kg. In kind it is functional, Artery. In outline:
(§1)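 Male Okamoto-Aoki SHR, trained, in groups of four matched for mean systolic pressure; one group per run received water vehicle. Oral dosing in water (0.1 mL per 10 g) on two consecutive mornings. After the day-2 dose, rats were restrained at 30.0 ± 1.0 °C. Systolic pressure was read by tail cuff (inflated to 300 mmHg, first pulse) at 1–4 h. % fall is versus the untreated control group, by 1-tail t test (p ≤ 0.05).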

The subject of data set [3] is Rattus norvegicus. Briefly: Percentage fall in systolic blood pressure in spontaneously hypertensive rats after 2 hr following 50 mg/kg p.o. The format is functional, Artery. To be noted: route oral. A digest of the protocol:
as §1

Data set [4] is described as follows: Distribution coefficient between 1-Octanol and phosphate buffer at pH7.4. To be noted: 1-octanol/phosphate buffer, pH 7.4. In kind it is physicochemical. In outline: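 Octanol/buffer distribution measured at pH 7.4 in phosphate with sodium chloride. Either HPLC (0.004 M) or shake flask.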

In data set [1], `CN1CC2(CCN(CC(O)C3COc4ccccc4O3)CC2)OC1=O` (stereo not drawn) came in with a pA2 of 4.5. In addition, the results for the “Decrease in blood pressure” value in data set [2] and in data set [3] were 28% and 31%, respectively. In addition, the logD in data set [4] was determined as 1.43.
In data set [1], `O=C1NCC2(CCN(CCc3c[nH]c4ccccc34)CC2)O1` registered a pA2 of 5.5. Besides, the results for the “Decrease in blood pressure” value in data set [2] and in data set [3] were 16% and 10%, respectively. The log distribution coefficient (logD) in data set [4] was 1.45.

One may read the pA2 as a measure of antagonist potency on a negative log scale. The logD is lipophilicity at a set pH, counting ionised and neutral species. Low readings indicate lower lipophilicity, high ones higher lipophilicity.
